Screen size: about 2,500 compounds; about 460 (18%) were called active. Not all results are given here. Unmarked numbers belong to inactive results.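 The calls were made as follows: active = mean activation above a cutoff of low control average plus 3 SD from the earlier screen (cut at about 12% in these data); inactive = the rest.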

The nature of this experiment: IANBD-channel fluorescence artefacts in buffer – biochemical, artefact control for cardiac RTF calcium sensitizer project, confirmation (AID 504382). Conditions: IANBD fluorescence interference counterscreen, EC20 Ca2+, at 7.2 µM, hits give high values, scaled: EC20 calcium 0, EC100 calcium 100. A digest of the protocol: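 Also added: EC20 calcium, 0.472 mM; dosing: single nominal 7.2 µM compound dose, 0.7% DMSO final; timing: 15 min, 25 °C; detection: fluorescence intensity, excitation 480 nm, emission 540 nm; replicates: each compound tested in triplicate wells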
In the case of `CCC1Oc2ccc(C)cc2N(CC(=O)NCc2cccs2)C1=O` (stereo unspecified), the fluorescence artifact activation was -0.08%.

Regarding `Cc1sc2nc(COC(=O)c3cccc(S(=O)(=O)N(C)c4ccccc4)c3)[nH]c(=O)c2c1C`, the fluorescence artifact activation was 0.1%.

Consider `COc1ccc(C2c3ccc(O)cc3Oc3ncn(Cc4ccccc4)c(=N)c32)cc1OC` (stereo unspecified), for which the fluorescence artifact activation is 0.06%.

`Cc1ncc(CO)c2cc(-c3nnc(Nc4ccc5c(c4)OCO5)s3)c(=O)oc12`: the fluorescence artifact activation is 23.2% (active).

Consider `Cn1nc(-c2ccccc2)c(C(=O)Nc2ccc(C(F)(F)F)cc2)c1Cl`, for which the fluorescence artifact activation was 5.74%.

Turning to `COc1ccc(-n2c(O)c(/C=N/NS(=O)(=O)c3cc(C)ccc3C)c3ccccc3c2=O)cc1OC`, the fluorescence artifact activation is 0.84%.

Regarding `O=C(Cc1ccc(NC(=O)C2CCCN(C(=O)C3CCCCC3)C2)cc1)Nc1cccc(C(=O)N2CCCC2)c1` (stereo unspecified), the fluorescence artifact activation is 0.41%.

`NC(=O)c1ccccc1N/C=C/C(=O)c1ccc(Cl)cc1Cl`: the fluorescence artifact activation is 1.35%.

For `C/C(Cn1cnc([N+](=O)[O-])n1)=N\NC(=O)c1cccc(F)c1`, the fluorescence artifact activation was 0.05%.

On to `COc1ccc(NC(=O)c2cc(C)on2)cc1OC`, for which the fluorescence artifact activation was 0.84%.

On to `CCOC(=O)CC(=O)CSc1nc(-c2ccc3c(c2)OCO3)cc(C(F)(F)F)c1C#N`, for which the fluorescence artifact activation is 0.09%.

Turning to `CCOc1ccccc1N1CCN(CC(=O)N(CC(C)C)c2c(N)n(CC(C)C)c(=O)[nH]c2=O)CC1`, the fluorescence artifact activation was 13.8% (active).

Consider `O=C1N/C(=C\c2ccc(N3CCOCC3)c(F)c2)C(=O)N1Cc1ccccc1`, for which the fluorescence artifact activation was 0.25%.

Take `N#C/C(=C/c1ccc(N2CCCCCC2)o1)c1cccc(F)c1`: the fluorescence artifact activation was 33.8% (active).

Turning to `Cc1ncn(C23CC4CC(CC(C4)C2)C3)n1`, the fluorescence artifact activation is 0%.

As for `O=c1[nH]c2c(s1)C=Nc1ccccc1N2`, the fluorescence artifact activation was 0.01%.

For the compound `Cc1ccc(-c2csc(NC(=O)CSc3nc4ccccc4o3)n2)cc1`, the fluorescence artifact activation was 0.77%.

For the compound `O=C(CSc1ccc(Cl)cc1)Nc1nnc(-c2cccc([N+](=O)[O-])c2)s1`, the fluorescence artifact activation is 0.01%.

On to `Cc1cc(Br)c2c(c1)C(O)(N1CCCCC1C)C(=O)N2` (stereo unspecified), for which the fluorescence artifact activation is 1.99%.

In the case of `CCN(CC)CC(C(=O)N(CC)CC)P(=O)(c1ccccc1)c1ccccc1` (stereo unspecified), the fluorescence artifact activation was 1.03%.

Regarding `OC(CNCC1CCCO1)Cn1c2ccc(Br)cc2c2cc(Br)ccc21` (stereo unspecified), the fluorescence artifact activation was 12.3% (active).

In the case of `CCC(=O)N/C(=N/c1nc(C)cc(C)n1)Nc1ccccc1`, the fluorescence artifact activation was 0.29%.

Turning to `CC1(C)CC(CC(=O)Nc2nccs2)(c2ccccc2)CCO1` (stereo unspecified), the fluorescence artifact activation is 239% (active).

In the case of `O=C(COC(=O)/C=C/c1ccccc1[N+](=O)[O-])NNC(=O)c1ccc(F)cc1`, the fluorescence artifact activation is 0.09%.

`Cc1ccnc(N2C(=O)c3cccc4c([N+](=O)[O-])ccc(c34)C2=O)c1`: the fluorescence artifact activation was 3.75%.

Take `O=C(NCCNC(=O)c1cccs1)c1ccco1`: the fluorescence artifact activation is 10.5%.

These data come from PubChem BioAssay AID504382 (The Scripps Research Institute Molecular Screening Center, 2011).
